Assay results pooled from the literature.
Each line is one published result; the experiments were not run side by side.
CA1: Carbonic anhydrase 1 (CA1, Homo sapiens, UniProt P00915)
Pam: Peptidylglycine alpha-amidating monooxygenase (Pam, Rattus norvegicus, UniProt P14925)
SNCA fibril: Alpha-synuclein, fibril (SNCA, Homo sapiens, UniProt P37840)
CA2: Carbonic anhydrase 2 (CA2, Homo sapiens, UniProt P00918)
Sigmar1: Sigma non-opioid intracellular receptor 1 (Sigmar1, Rattus norvegicus, UniProt Q9R0C9)
OPRD1: Delta-type opioid receptor (OPRD1, Homo sapiens, UniProt P41143)
ADRA2A: Alpha-2A adrenergic receptor (ADRA2A, Homo sapiens, UniProt P08913)

`NS(=O)(=O)c1nnc(NC(=O)CC2CCCC2)s1` has a Ki of 0.0863 µM (CA1; enzyme activity, inhibitor).
With `CN(C)c1ccc(C=CC(=O)O)cc1` the Ki was 3000 µM (Pam; enzyme activity, inhibitor; pH 6).
`COc1ccc(C(=O)Nc2ccc(N3CCCN(c4ccccn4)CC3)cn2)cc1` gave a Ki of 0.185 µM (SNCA fibril; ligand displacement, radioligand).
For `NS(=O)(=O)c1nnc(NC(=O)CC2CCC2)s1`, the Ki was 0.0049 µM (CA2; enzyme activity, inhibitor).
The Ki of `NS(=O)(=O)c1ccc(-n2nccc2-c2ccc(N3CCOCC3)cc2)cc1` is reported as 0.624 µM (CA2; enzyme activity, inhibitor, stopped-flow).
For `C#CCNCCCN1CCN(CCCNC(=O)c2ccc(C(=O)c3ccc([N+](=O)[O-])cc3)cc2)CC1`, the Ki was 0.445 µM (Sigmar1; ligand displacement, radioligand; cell membranes).
For `CNC(=O)[C@@]12C[C@@H]1[C@@H](n1cnc3c(NCCC(F)(F)F)nc(C#Cc4ccc(Cl)s4)nc31)[C@H](O)[C@@H]2O`, the Ki was greater than 10 µM (OPRD1; ligand displacement, radioligand).
With `NS(=O)(=O)c1ccc(C(F)(F)F)cc1` the Ki was roughly 0.23 µM (CA2; enzyme activity, inhibitor, absorbance).
`O[C@@H]1[C@H](O)[C@@H]2C[C@@H]2[C@H]1n1cnc2c(NCCc3ccccc3)nc(C#Cc3ccccc3Cl)nc21` gave a Ki of greater than 10 µM (OPRD1; ligand displacement, radioligand).
For `Cc1cc(C)c2c(c1)[C@@H](N(Cc1cc(C(F)(F)F)cc(C(F)(F)F)c1)c1nnn(C)n1)CCCN2C[C@H]1CC[C@H](C(=O)O)CC1`, the Ki was 7.6 µM (Cytochrome P450 2C19 (CYP2C19, Homo sapiens, UniProt P33261); enzyme activity, inhibitor; human, liver microsomes; pH 7.4).
With `C#CCN(CCCN1CCN(C2CCCCC2)CC1)Cc1ccc(C(=O)c2ccc([N+](=O)[O-])cc2)cc1` the Ki was 0.0298 µM (Sigmar1; ligand displacement, radioligand; cell membranes).
For `CNC(=O)[C@@]12C[C@@H]1[C@@H](n1cnc3c(NC)nc(C#Cc4ccccc4)nc31)[C@H](O)[C@@H]2O`, the Ki was greater than 10 µM (OPRD1; ligand displacement, radioligand).
For `CCN(CC)Cc1cc(Nc2ccnc3cc(Cl)ccc23)ccc1O`, the Ki was greater than 100 µM (NAD(P)H dehydrogenase [quinone] 1 (NQO1, Homo sapiens, UniProt P15559); enzyme activity, inhibitor, absorbance).
With `CC(C)[C@@H](CC[C@@H](C)[C@H]1CC[C@H]2[C@@H]3[C@H](O)C[C@H]4C[C@@H](NCCCNCCCCNCCCN)CC[C@]4(C)[C@H]3CC[C@]12C)OS(=O)(=O)O` the Ki was 20 µM (Receptor-type tyrosine-protein phosphatase F (Homo sapiens, UniProt P10586); enzyme activity, inhibitor).
`CNC(=O)[C@@]12C[C@@H]1[C@@H](n1cnc3c(NCc4cccc(Cl)c4)nc(C#Cc4ccccc4)nc31)[C@H](O)[C@@H]2O` has a Ki of greater than 10 µM (OPRD1; ligand displacement, radioligand).
The Ki of `CC1CCC(C(=O)Nc2nnc(S(N)(=O)=O)s2)CC1` (stereo not shown) is reported as 0.026 µM (CA2; enzyme activity, inhibitor).
For `CC[Si](C#Cc1ccc2c(c1)C=C([N+](=O)[O-])C(C(F)(F)F)O2)(CC)CC` (stereo not shown), the Ki was 1.6 µM (ADRA2A; cell-free assay, radioligand).
With `O=C(c1ccc(CNCCCN2CCN(c3ccc(F)cc3)CC2)cc1)c1ccc([N+](=O)[O-])cc1` the Ki was 2.41 µM (Sigmar1; ligand displacement, radioligand; cell membranes).
With `Oc1cccc(Nc2nc(-c3ccc(F)cc3F)cs2)c1` the Ki was 3.6 µM (Cholecystokinin receptor type A (CCKAR, Homo sapiens, UniProt P32238); cell-free assay).
`O=C(O)/C=C/c1c[nH]cn1` has a Ki of 10000 µM (Pam; enzyme activity, inhibitor; pH 6).
For `COc1ccnc(Oc2ccc(-c3c(C)c(=O)[nH]c(=O)n3C)c(C)c2)c1C(F)(F)F`, the Ki was 6.9 µM (ADRA2A; ligand displacement, radioligand).
With `NS(=O)(=O)c1nnc(NC(=O)CC2CC2)s1` the Ki was 0.0076 µM (CA2; enzyme activity, inhibitor).
`CNc1nc(C#Cc2ccc(Cl)s2)nc2c1ncn2[C@H]1[C@H](O)[C@H](O)[C@]2(C(=O)OC)C[C@H]12` gave a Ki of greater than 10 µM (OPRD1; ligand displacement, radioligand).
`CCCCN1CCC(COC(=O)c2ccc(N)c(OCF)c2)CC1` has a Ki of greater than 10 µM (ADRA2A; cell-free assay, radioligand).
For `NS(=O)(=O)c1nnc(NC(=O)C2CCCC2)s1`, the Ki was 0.0765 µM (CA1; enzyme activity, inhibitor).
`O[C@@H]1[C@H](O)[C@@H]2C[C@@H]2[C@H]1n1cnc2c(NCc3cccc(Cl)c3)nc(C#Cc3ccc(F)c(F)c3)nc21` gave a Ki of greater than 10 µM (OPRD1; ligand displacement, radioligand).
For `COc1ccc(C(=O)Nc2ccc(N3CCC4(CC3)CCN(c3ccccn3)CC4)cc2)cc1`, the Ki was greater than 1 µM (SNCA fibril; ligand displacement, radioligand).
The Ki of `O=C(O)C=Cc1cccnc1` is reported as 6000 µM (Pam; enzyme activity, inhibitor; pH 6).
For `O=C(c1ccc(CNCCCN2CCN(C3CCCCC3)CC2)cc1)c1ccc([N+](=O)[O-])cc1`, the Ki was 1.32 µM (Sigmar1; ligand displacement, radioligand; cell membranes).
`CNc1nc(C#Cc2ccc(Cl)s2)nc2c1ncn2[C@@H]1O[C@H](C(=O)OC)[C@@H](O)[C@H]1O` gave a Ki of greater than 10 µM (OPRD1; ligand displacement, radioligand).
With `Cc1nc2cc(OCCCCN3CCN(c4cccc(Cl)c4Cl)CC3)ccc2s1` the Ki was 0.13 µM (5-hydroxytryptamine receptor 3A (HTR3A, Homo sapiens, UniProt P46098); cell-free assay, radioligand).
`C#CCN(CCCN1CCN(C2CCCCC2)CC1)c1ccc(C(=O)c2ccccc2)cc1` gave a Ki of 0.652 µM (Sigmar1; ligand displacement, radioligand; cell membranes).
For `CNC(=O)[C@@]12C[C@@H]1[C@@H](n1cnc3c(NCc4cccc(Cl)c4)nc(Cl)nc31)[C@H](O)[C@@H]2O`, the Ki was greater than 10 µM (OPRD1; ligand displacement, radioligand).
`CN1CCN(c2ccc(-c3ccnn3-c3ccc(S(N)(=O)=O)cc3)cc2)CC1` gave a Ki of 0.587 µM (CA2; enzyme activity, inhibitor, stopped-flow).
The Ki of `C#CCN(CCCN1CCN(c2ccc(F)cc2)CC1)Cc1ccc(C(=O)c2ccc([N+](=O)[O-])cc2)cc1` is reported as 0.29 µM (Sigmar1; ligand displacement, radioligand; cell membranes).
With `NS(=O)(=O)c1ccc(-n2nccc2-c2ccc(N3CCCCC3)cc2)cc1` the Ki was 0.689 µM (CA2; enzyme activity, inhibitor, stopped-flow).
`NS(=O)(=O)c1nnc(NC(=O)C2CC2)s1` gave a Ki of 0.0246 µM (CA2; enzyme activity, inhibitor).
